Hits are enriched below; roughly 3.1% of the tested compounds scored in any of these assays.
OX1R antag-1 – OX1R (HCRTR1) antagonists, primary screen, fluorescence, CHO/OX1R cells, Fluo-8 calcium, orexin A | Orexin/Hypocretin receptor type 1 (Homo sapiens), O43613 | Fluo-8 calcium fluorescence | inhibition, % at 5 µM | 330,000 compounds, 0.43% hits | AID 434989, 2010;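 active = inhibition above its plate's threshold, mean inhibition of all tested compounds on the plate plus 3 SD, cut at about 37% in these data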;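 also: 0% = orexin A challenge wells and 100% = SB-334867-A antagonist wells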
CHO parental Ca – ATP-evoked calcium signal inhibitors, parental CHO, primary screen, counter-screen for OX1R antagonist project, cell-based, fluorescence, Fluo-8 calcium dye. inhibition, % at 5.6 µM. parental CHO-K1, ATP-induced calcium, Fluo-8 fluorescence. 330,000 compounds, 0.63% hits;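 active = inhibition above that plate's mean sample inhibition plus 3 SD, cut at about 26% in these data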;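 also: 0% = ATP-challenged DMSO wells and 100% = DMSO wells without ATP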
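Test system: untransfected parental CHO cell line; also added: ATP stimulus; dosing: 5.6 µM, single dose; signal: calcium-sensitive Fluo-8 fluorescence; measure: percent inhibition of ATP-evoked calcium rise, normalized to controls; benchmarks: low control ATP plus DMSO, high control DMSO only; replication: one well per compound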
GPR7 antagonist – GPR7 receptor antagonists, primary screen, cell-based, fluorescence, single concentration | Neuropeptides B/W receptor type 1 (Homo sapiens), P48145 | GPR7-expressing cells, fluorescence antagonist assay | inhibition, % at 4.4 µM | 290,000 compounds, 1.1% hits; in the data active = inhibition above about 16%, passing the limit was not always enough;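 also: cells stimulated with the agonist NPW; 0% = agonist with vehicle and 100% = vehicle without agonist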
Target sequence (P48145 whole entry, looked up): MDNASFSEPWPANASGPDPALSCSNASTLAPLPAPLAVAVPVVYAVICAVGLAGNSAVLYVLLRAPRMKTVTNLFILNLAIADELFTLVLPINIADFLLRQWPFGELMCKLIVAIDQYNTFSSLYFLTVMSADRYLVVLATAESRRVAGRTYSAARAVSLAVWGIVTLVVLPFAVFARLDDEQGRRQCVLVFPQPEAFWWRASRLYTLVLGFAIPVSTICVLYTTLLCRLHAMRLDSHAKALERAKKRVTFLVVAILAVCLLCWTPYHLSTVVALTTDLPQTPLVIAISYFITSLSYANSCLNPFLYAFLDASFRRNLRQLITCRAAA
OX1R antag-2 – antagonists of human orexin 1 receptor (OX1R); Orexin/Hypocretin receptor type 1 (Homo sapiens), O43613; inhibition, % at 6.6 µM; 330,000 compounds, 1.8% hits; AID 485270, 2010; OX1R-expressing cells, FRET antagonist read-out; in the data active = inhibition mostly above about 38%, no sharp cut-off; inactive = mostly below about 40%;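 also: 0% = agonist challenge alone and 100% = reference antagonist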
GalR3 antagonist – GalR3 antagonists in HEK293 cells, primary screen, cell-based, fluorescence readout. 360,000 compounds, 0.44% hits. Galanin receptor type 3 (Homo sapiens), O60755. inhibition, % at 3 µM. HEK293 GalR3-CNG cAMP membrane potential fluorescence; galR3 body fused to GalR1 C-terminus. AID 651719, 2012;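 active = inhibition above the screen-wide average plus 3 SD, cut at about 13% in these data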;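 also: forskolin and galanin both at EC90 stimulate the cells; cAMP rise reported by CNG channel membrane potential dye signal; 0% = forskolin plus galanin with DMSO and 100% = forskolin alone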
Target sequence (O60755 1-299 limits assumed): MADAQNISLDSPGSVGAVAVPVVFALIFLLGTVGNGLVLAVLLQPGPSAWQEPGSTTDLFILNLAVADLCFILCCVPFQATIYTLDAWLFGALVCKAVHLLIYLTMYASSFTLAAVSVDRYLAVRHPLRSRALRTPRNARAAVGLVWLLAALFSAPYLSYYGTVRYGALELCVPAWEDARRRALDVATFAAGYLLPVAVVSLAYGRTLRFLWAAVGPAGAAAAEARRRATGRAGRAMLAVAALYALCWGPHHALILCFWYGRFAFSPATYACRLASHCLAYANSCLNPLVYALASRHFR
GalR3 antag conf – GalR3 antagonist hit confirmation, cell-based, fluorescence, triplicate; inhibition, % at 3 µM; shares compounds with GalR3 antagonist; 1,600 compounds, 59% hits; HEK293 GalR3 CNG cAMP biosensor, membrane potential fluorescence; galR3 fused to GalR1 carboxy tail; challenged with forskolin and galanin at EC90;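 active = inhibition above the primary screen's cutoff, the mean inhibition of all screened compounds plus 3 SD, cut at about 13% in these data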;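 also: 0% = forskolin plus galanin and 100% = forskolin alone with DMSO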
CNG parental – nonspecific cAMP agonists in parental HEK-CNG cells, counter-screen for GalR3 antagonist project, cell-based, fluorescence, high throughput | shares compounds with GalR3 antagonist | HEK293-CNG parental cells, cAMP membrane potential fluorescence; normalised: DMSO wells 0%, forskolin wells 100% | activation, % at 3 µM | 1,600 compounds, 10% hits | AID 652268, 2013; in the data active = activation above about 1.3%
An asterisk follows results filed as active; . = not tested or not shown.

SMILES	OX1R antag-1	CHO parental Ca	GPR7 antagonist	OX1R antag-2	GalR3 antagonist	GalR3 antag conf	CNG parental
CC12CCC(C/C1=N\N=C1\NC(=O)/C(=C\c3ccc(Cl)cc3)S1)C2(C)C (stereo unspecified)	-3	0	-9	-1	17*	-16	34*
CCOC(=O)Cn1nc(C)c(NC(=O)COc2cccc(Cl)c2)c1C	-3	11	-4	4	21*	0	0
CCOC(=O)C1=C(C)NC2=C(C(=O)CCC2)C1c1cn(Cc2ccc(Cl)cc2Cl)nc1-c1ccccc1 (stereo unspecified)	13	-26	-6	25	16*	13*	6.2*
CC(C)c1ccc(NC(=O)COC(=O)[C@@H]2CCCN2C(=O)c2cccs2)cc1	-9	-19	.	5	-9	.	.
CN1CC(=O)N(CC(=O)Nc2ccc3c(c2)CCC3)C1=O	4	-12	-16	6	24*	4	0
CCn1cc(C(=O)NCc2ccc(C)cc2)c(=O)c2cc(S(=O)(=O)N(C)C)ccc21	-30	-14	4	6	-12	.	.
COc1ccc(C2CC(=O)C(c3ccc(C(F)(F)F)cc3)=CN2Cc2ccccc2)cc1 (stereo unspecified)	.	.	.	.	-5	.	.
O=C(Nc1ccc(Br)c2ccccc12)c1ccc2ccccc2c1O	-17	26	12	41*	78*	90*	0
CC(C)=CCCC1=CC[C@H]2[C@@H](C1)C(C(C)C)=CC(=O)[C@@]2(C)O	.	.	.	.	-3	.	.
COCCn1c(SCCCC(=O)c2ccc(Br)cc2)nnc1-c1ccncc1	26	22	22	27	18*	38*	0
O=C(Nc1ccc(Oc2ccccc2)cc1)c1csc(COCCO)n1	.	.	.	.	92*	113*	-1
Cc1nc(NCCc2ccccc2)c2nnn(Cc3ccccc3)c2n1	-31	-13	-16	10	-6	.	.
CCn1c(CC(=O)Nc2ccc(Cl)c(Cl)c2)nnc1SCc1ccc(Cl)cc1	-23	-16	-14	12	0	.	.
COc1ccc(C(=O)N/N=C/c2cc3ccccc3[nH]c2=O)cc1	-18	0	-1	45	.	60*	0
CCC(C)NS(=O)(=O)c1ccc(S(=O)(=O)N(CCc2ccc(OC)c(OC)c2)Cc2cccs2)cc1 (stereo unspecified)	12	-6	19	58	26*	56*	-1
O=C(Cn1cc([N+](=O)[O-])ccc1=O)NC1CCCCC1	8	-8	.	7	-2	.	.
C=CCNc1cccc2c1S(=O)(=O)N[C@@H](C)CO2	.	.	.	.	-4	.	.
CC(C)C(OC(=O)CN1C(=O)COc2ccccc21)C(=O)NC1CCCCC1 (stereo unspecified)	-32	-28	26	43	-10	.	.
CN1C2CCC1CC(NC(=O)CSCc1ccc(Cl)cc1Cl)C2 (stereo unspecified)	-14	-14	-8	8	-7	.	.
COc1ccc2[nH]c(=O)c(CN(Cc3ccco3)C(c3nnnn3Cc3ccccc3)C(C)C)cc2c1 (stereo unspecified)	-36	-10	0	15	13*	0	0
COC(=O)c1ccc(OCC(O)CN2C(=O)NC(C)(C)C2=O)cc1 (stereo unspecified)	.	.	-15	.	-4	.	.
CCOC(=O)Nc1cccc(NC(=O)c2ccccc2F)c1	-10	0	-1	32	19*	-3	0
COCCNC(=O)/C(C#N)=C/c1c(N2CC(C)OC(C)C2)nc2ccccn2c1=O (stereo unspecified)	6	-5	-2	40	25*	-1	0
O=C(COC(=O)c1cc(Cl)cc(Cl)c1)NCc1ccco1	-16	-6	.	0	-5	.	.
COc1ccc(C2=NS(=O)(=O)N(C)C(C(=O)N(C)Cc3ccccc3)=C2)cc1OC	-17	-3	-7	8	15*	22*	-1
SMILES	OX1R antag-1	CHO parental Ca	GPR7 antagonist	OX1R antag-2	GalR3 antagonist	GalR3 antag conf	CNG parental
COc1ccc(-c2cc(C(F)(F)F)n3ncc(C(=O)Nc4c(C)n(C)n(-c5ccccc5)c4=O)c3n2)cc1	-3	2	-12	11	.	.	.
COC(=O)C1=C(C)N(Cc2ccccc2C(F)(F)F)C(=NCc2cc(OC)c(OC)c(OC)c2)NC1c1ccccc1C(F)(F)F (stereo unspecified)	.	.	.	.	-8	.	.
Nc1nc2c(ncn2[C@@H]2O[C@H](C(=O)NCCCc3ccccc3)[C@@H](O)[C@H]2O)c(=O)[nH]1	.	.	.	.	-7	.	.
C=CCn1c(COc2ccc(Cl)cc2)nnc1SCC(=O)c1c(N)n(C)c(=O)n(C)c1=O	-11	2	-3	7	16*	5	0
COc1ccc(Cl)cc1N(C(=O)c1ccco1)C(C(=O)NC1CCCC1)c1ccncc1 (stereo unspecified)	-10	-18	17	3	-12	.	.
COc1cc(C(=O)NCCc2cc3c(OC)ccc(OC)c3[nH]c2=O)cc(OC)c1OC	-18	-2	-10	9	14*	15*	0
CC(C)C[C@H](NC(=O)OC(C)(C)C)C(=O)N[C@@H](CO)[C@H](O)[C@@H]1C[C@@H]1C(=O)N1CCCC1	-5	3	-1	16	0	.	.
NC(=O)CC[C@H](NC(=O)c1ccc(F)cc1)C(=O)OCC(=O)NCc1ccc2c(c1)OCO2	-9	1	.	9	26*	1	0
CC(C)c1ccc(C(C)NCCS(=O)(=O)c2ccc(Cl)cc2)cc1 (stereo unspecified)	-32	-19	6	13	-4	.	.
COCCN1Cc2cccc(C(=O)Nc3cc(OC)ccc3OC)c2C1=O	-17	-13	-14	14	45*	52*	0
CCc1ccccc1NC(=O)c1cnc2scc(C)n2c1=O	-8	-13	-12	8	2	.	.
CCCn1c(SCc2ccc(Cl)cc2)nc2c1c(=O)[nH]c(=O)n2C	-9	-25	-14	18	14*	32*	1.3*
O=c1c(Cl)c(NCC2CCCO2)cnn1C12CC3CC(CC(C3)C1)C2 (stereo unspecified)	-16	8	-16	12	15*	33*	0
CCCN(CCC)C(=O)C1CCN(c2ccc(S(=O)(=O)N3CCOCC3)cc2[N+](=O)[O-])CC1	-28	-17	0	25	4	.	.
O=S(=O)(c1cccs1)N1CCc2ccccc21	-24	-24	4	8	-6	.	.
COc1ccc(C(=O)C2CCCN(C(=O)c3ccoc3C)C2)cc1F (stereo unspecified)	-22	-11	6	17	13*	8	0
CCCCc1c(-c2ccccc2OC)ncn1Cc1ccccc1Cl	.	.	.	.	-8	.	.
Cc1cc(Br)ccc1OCC(=O)NNC(=O)c1ccc(NC(=O)C2CC2)cc1	-3	-9	2	48	50*	36*	0

Bioassay records from PubChem BioAssay.
